Measured values from article PMC3941710 (Journal of medicinal chemistry, 2009).

Experiments:
[1] = molecular target: T1, human sex hormone binding globulin (SHBG) (Homo sapiens, UniProt P04278); assay: Binding to purified human SHBG; details: size-exclusion HPLC / ITLC
T1 sequence (P04278 30-402): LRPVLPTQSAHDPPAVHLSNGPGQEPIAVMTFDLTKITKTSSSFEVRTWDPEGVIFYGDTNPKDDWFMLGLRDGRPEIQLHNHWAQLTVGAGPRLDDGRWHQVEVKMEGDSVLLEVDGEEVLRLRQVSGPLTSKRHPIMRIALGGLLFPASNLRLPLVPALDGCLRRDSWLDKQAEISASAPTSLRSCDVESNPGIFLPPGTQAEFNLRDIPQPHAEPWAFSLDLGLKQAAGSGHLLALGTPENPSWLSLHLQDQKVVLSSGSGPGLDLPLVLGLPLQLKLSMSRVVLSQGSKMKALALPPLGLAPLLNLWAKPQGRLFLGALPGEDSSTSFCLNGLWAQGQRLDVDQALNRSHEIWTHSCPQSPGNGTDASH

[2] = Stability in PBS; format: physicochemical; details: PBS/CH3CN 10:1, pH 7.1, ambient temperature, up to 24 h
[3] = test system: LNCaP human prostate cancer cells; assay: Uptake and subcellular distribution in LNCaP cells; format: cell-based; details: proliferating LNCaP monolayer, 24 h exposure
[4] = test system: PC-3 cells; assay: Uptake of 8 in PC-3 cells with or without DHT at 4 °C; format: cell-based, human; details: 0.1 μCi/mL 8, 0.1 μM DHT, 16 h
In short: (§1)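 Cells with very low or no AR expression. Non-radioactive DHT competitor was added before the radioiodinated test compound to block AR binding. Cells were grown with the test compound at 4 °C for 16 h and cellular retention was compared with DHT-free cells.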

[5] = test system: MCF-7 cells; assay: Uptake of 8 in MCF7 cells with or without DHT at 4 °C; format: cell-based, human; details: 0.1 μCi/mL 8, 0.1 μM DHT, 16 h
In short: as §1

[6] = test system: intraperitoneal NIH:OVCAR-3 xenografts; assay: Biodistribution and imaging of 8 in athymic mice with ip NIH:OVCAR-3 xenografts; format: in vivo, mouse
[7] = test system: intraperitoneal NIH:OVCAR-3 xenografts; assay: Therapy with 8 in OVCAR-3-bearing athymic mice; format: in vivo, mouse
[8] = Binding and stability in human serum
[9] = Binding and stability in mouse serum
[10] = Binding and stability in rabbit serum
[11] = test system: LNCaP human prostate cancer cells; assay: Cell survival of LNCaP cells; format: cell-based; details: 48 h, extracellular concentration 8 μCi/mL
In short: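 LNCaP cells plated at 2000 cells/well, allowed to attach for 24 h, then given fresh charcoal–dextran-stripped medium containing radioactive test compound. Survival read by CellTiter-Fluor viability assay or CellTiter 96 AQueous One Solution proliferation assay.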

[12] = test system: intraperitoneal NIH:OVCAR-3 xenografts; format: in vivo, mouse
[13] = test system: intraperitoneal NIH:OVCAR-3 xenografts; assay: Fractionated therapy and biodistribution of 13 in OVCAR-3-bearing mice; format: in vivo, mouse
[14] = Biodistribution of fractionated ip doses of 13 in healthy mice; format: in vivo, mouse; details: control (healthy) mice
[15] = cell pellet, six fractionated ip treatments
[16] = 13 (0.25 mCi) + SHBG therapy group, or SHBG only

C[C@]12CCC(=O)C[C@@H]1CC[C@@H]1[C@@H]2CC[C@]2(C)[C@@H](OC(=O)CCC(=O)O[C@H]3C[C@H](n4cc([125I])c(=O)[nH]c4=O)O[C@@H]3CO)CC[C@@H]12 [compound 8, 5-[^125I]Iodo-3′-O-(17β-succinyl-5α-androstan-3-one)-2′-deoxyuridine]
binding to pure SHBG isolated from human serum [1]: bind to pure SHBG isolated from human serum | stability in PBS [2]: stable in PBS | Bmax (single cell-binding isotherm) [3]: 1.4 × 10^−6 pmol/cell | effect of DHT competitor on cellular retention [4]: In neither PC-3 nor MCF-7 cells was the cellular retention of 8 influenced by the presence of competitor | effect of DHT competitor on cellular retention [5]: In neither PC-3 nor MCF-7 cells was the cellular retention of 8 influenced by the presence of competitor | peritoneal lavage radioactivity associated with OVCAR-3 cells ([6]; 24 h and later after ip administration): > 95% | uptake in uterus ([6]; 72 h after ip administration): up to 1 % ID/g | whole body radioactivity associated with the intraperitoneal tumor (ROI) ([6]; 72 h after ip administration of 45 μCi 8): 8.3% ± 2.1% | fraction of lavage radioactivity associated with cancer cells ([6]; 72 h after ip injection of 45 μCi 8): > 97% | radioactivity retained in tumors ([7]; 12 days after the last of six therapeutic doses, decay corrected): ~ 0.5 % ID/g | range of weight [7, 15]: 0.012 to 0.781 g | average cell pellet weight (g) (SEM) ([7]; six fractionated ip treatments): 0.380(0.111) g | ^125I bound to DNA as share of total cell-associated radioactivity ([7]; tumors 12 days after the last of six doses): 86.8% ± 7.4% | binding to SHBG in human serum [8]: bind to SHBG in rabbit and human serum | intact compound remaining ([8]; human serum, after 60 min of incubation): > 91% | binding to mouse serum [9]: does not bind to mouse serum | time in which mouse serum degrades 8 to 1 ([9]; mouse serum, no SHBG): < 10 min | binding to SHBG in rabbit serum [10]: bind to SHBG in rabbit and human serum | intact compound remaining ([10]; rabbit serum, after 60 min of incubation): > 84%

C[C@]12CCC(=O)C[C@@H]1CC[C@@H]1[C@@H]2CC[C@]2(C)[C@@H](OC(=O)CCC(=O)O[C@H]3C[C@H](n4cc([125I])c(=O)[nH]c4=O)O[C@@H]3COP(=O)(O)O)CC[C@@H]12 [compound 13, 5-[^125I]Iodo-3′-O-(17β-succinyl-5α-androstan-3-one)-2′-deoxyuridin-5′-yl Monophosphate]
binding to pure SHBG isolated from human serum [1]: bind to pure SHBG isolated from human serum | stability in PBS [2]: stable in PBS | cells dead [11]: Ninety percent | adverse effects from hematologic data ([12]; 0.25 mCi dose): no overt adverse effects | fold lower radioactivity in blood than in cancer cells ([12]; necropsy after bolus dose of 13): > 2.5 × | percent injected dose per gram of tissue, blood ([13]; OVCAR-3 mice, blood): 0.003(0.0010) percent injected dose per gram of tissue | percent injected dose per gram of tissue, heart ([13]; OVCAR-3 mice, heart): 0.003(0.0004) percent injected dose per gram of tissue | percent injected dose per gram of tissue, kidney ([13]; OVCAR-3 mice, kidney): 0.013(0.0063) percent injected dose per gram of tissue | percent injected dose per gram of tissue, large intestine ([13]; OVCAR-3 mice, large intestine): 0.008(0.0009) percent injected dose per gram of tissue | percent injected dose per gram of tissue, liver ([13]; OVCAR-3 mice, liver): 0.017(0.0020) percent injected dose per gram of tissue | percent injected dose per gram of tissue, lung ([13]; OVCAR-3 mice, lung): 0.008(0.0018) percent injected dose per gram of tissue | percent injected dose per gram of tissue, small intestine ([13]; OVCAR-3 mice, small intestine): 0.011(0.0014) percent injected dose per gram of tissue | percent injected dose per gram of tissue, spleen ([13]; OVCAR-3 mice, spleen): 0.043(0.0103) percent injected dose per gram of tissue | percent injected dose per gram of tissue, stomach ([13]; OVCAR-3 mice, stomach): 0.009(0.0010) percent injected dose per gram of tissue | percent injected dose per gram of tissue, tumor ([13]; OVCAR-3 mice, tumor): 2.892(0.5317) percent injected dose per gram of tissue | percent injected dose per gram of tissue, uterus ([13]; OVCAR-3 mice, uterus): 0.027(0.0051) percent injected dose per gram of tissue | median weight [13, 15]: 0.064 g | range of weight [13, 15]: 0.044 to 0.076 g | average retention of ^125I in OVCAR-3 cells ([13]; fractionated ip doses): 0.0124 ± 0.0024 cpm/cell | radioactivity of surviving cancer cells recovered with DNA ([13]; fractionated ip doses, TCA precipitation): Virtually all radioactivity associated with surviving cancer cells was recovered with DNA | average cell pellet weight (g) (SEM) ([13]; six fractionated ip treatments): 0.061(0.006) g | percent injected dose per gram of tissue, blood ([14]; blood): 0.001(0.0001) percent injected dose per gram of tissue | percent injected dose per gram of tissue, heart ([14]; heart): 0.002(0.0003) percent injected dose per gram of tissue | percent injected dose per gram of tissue, kidney ([14]; kidney): 0.005(0.0005) percent injected dose per gram of tissue | percent injected dose per gram of tissue, large intestine ([14]; large intestine): 0.005(0.0009) percent injected dose per gram of tissue | percent injected dose per gram of tissue, liver ([14]; liver): 0.006(0.0005) percent injected dose per gram of tissue | percent injected dose per gram of tissue, lung ([14]; lung): 0.004(0.0007) percent injected dose per gram of tissue | percent injected dose per gram of tissue, small intestine ([14]; small intestine): 0.006(0.0016) percent injected dose per gram of tissue | percent injected dose per gram of tissue, spleen ([14]; spleen): 0.025(0.0025) percent injected dose per gram of tissue | percent injected dose per gram of tissue, stomach ([14]; stomach): 0.007(0.0002) percent injected dose per gram of tissue | percent injected dose per gram of tissue, uterus ([14]; uterus): 0.015(0.0011) percent injected dose per gram of tissue | binding to SHBG in human serum [8]: bind to SHBG in rabbit and human serum | binding to mouse serum [9]: appears to bind to some unidentified component of mouse serum | binding to SHBG in rabbit serum [10]: bind to SHBG in rabbit and human serum

CCOC(=O)CCC(=O)O[C@H]1C[C@H](n2cc([125I])c(=O)[nH]c2=O)O[C@@H]1CO [compound 17, 5-[^125I]Iodo-3′-O-succinyl-2′-deoxyuridine Ethyl Ester]
binding to pure SHBG isolated from human serum [1]: Neither the control reagent 17 nor compound 20, which is the metabolite of 13, binds to SHBG or to any component of analyzed sera

O=c1[nH]c(=O)n([C@H]2C[C@H](O)[C@@H](COP(=O)(O)O)O2)cc1[125I] [compound 20, 5-[^125I]Iodo-2′-deoxyuridine-5′-monophosphate]
binding to pure SHBG isolated from human serum [1]: Neither the control reagent 17 nor compound 20, which is the metabolite of 13, binds to SHBG or to any component of analyzed sera | intact compound remaining ([9]; mouse serum, after 60 min of incubation): does not survive incubation in mouse serum

B1: SHBG: Human SHBG (pure, lyophilized), injected ip alone as control or co-injected with 13 (protein, UniProt P04278 30-402, looked up)
Sex hormone-binding globulin: LRPVLPTQSAHDPPAVHLSNGPGQEPIAVMTFDLTKITKTSSSFEVRTWDPEGVIFYGDTNPKDDWFMLGLRDGRPEIQLHNHWAQLTVGAGPRLDDGRWHQVEVKMEGDSVLLEVDGEEVLRLRQVSGPLTSKRHPIMRIALGGLLFPASNLRLPLVPALDGCLRRDSWLDKQAEISASAPTSLRSCDVESNPGIFLPPGTQAEFNLRDIPQPHAEPWAFSLDLGLKQAAGSGHLLALGTPENPSWLSLHLQDQKVVLSSGSGPGLDLPLVLGLPLQLKLSMSRVVLSQGSKMKALALPPLGLAPLLNLWAKPQGRLFLGALPGEDSSTSFCLNGLWAQGQRLDVDQALNRSHEIWTHSCPQSPGNGTDASH
hematocrit (Ht) [12, 16]: 51.4 ± 1.6 | hemoglobin (Hb) [12, 16]: 11.5 ± 1.3 | average weight of solid tumors ([12]; 13 + SHBG or SHBG only): 1.9 ± 0.8 g
